Bioassay records deposited in PubChem by Broad Institute.
Hits are enriched below; roughly 3.2% of the tested compounds scored in any of these assays.
DENV2 CPE rescue: protects cells from dengue virus 2 cytopathic effect | DENV2-infected cells, cytopathic effect rescue, plate reader | 350,000 compounds, 1.7% hits | CPE inhibition, % at 9.99 µM | AID 651640; in the data active = CPE inhibition above about 20%, passing the limit was not always enough; tested in BHK-21 cells;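 also: 0% = median of neutral control wells and 100% = median of positive control wells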
S100A4 MyoIIA: S100A4-myosin IIA interaction inhibition; P26447; S100A4/TAMRA-MyoIIA peptide fluorescence polarization; inhibition, % at 10.7 µM; 360,000 compounds, 0.14% hits;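 active = mean inhibition of at least 70% across replicates, with every replicate also reaching that level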
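Assay system: human S100A4 monomer with TAMRA-labelled myosin IIA peptide / Buffer or medium: Calcium-containing HEPES buffer, pH 7.2 / Reagent: TAMRA-labelled myosin IIA heavy-chain peptide probe, 5 nM / Compound: one dose per compound / Timing: polarization read 5 min after assay mix addition, stable 5–60 min / Benchmarks: neutral control DMSO, positive control TFP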
AF4-AF9 inh: inhibitors of human MLL-AF4/AF9 interaction; P42568; AlphaScreen, biotin-AF4 peptide binding to FLAG-AF9; 350,000 compounds, 0.47% hits; inhibition, % at 10 µM; AID 651704;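 active = every replicate reaching a set inhibition limit, whatever the replicate mean, cut at about 25% in these data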;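 also: 0% = plate neutral control median and 100% = total signal loss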
Target sequence (P42568 whole entry, looked up): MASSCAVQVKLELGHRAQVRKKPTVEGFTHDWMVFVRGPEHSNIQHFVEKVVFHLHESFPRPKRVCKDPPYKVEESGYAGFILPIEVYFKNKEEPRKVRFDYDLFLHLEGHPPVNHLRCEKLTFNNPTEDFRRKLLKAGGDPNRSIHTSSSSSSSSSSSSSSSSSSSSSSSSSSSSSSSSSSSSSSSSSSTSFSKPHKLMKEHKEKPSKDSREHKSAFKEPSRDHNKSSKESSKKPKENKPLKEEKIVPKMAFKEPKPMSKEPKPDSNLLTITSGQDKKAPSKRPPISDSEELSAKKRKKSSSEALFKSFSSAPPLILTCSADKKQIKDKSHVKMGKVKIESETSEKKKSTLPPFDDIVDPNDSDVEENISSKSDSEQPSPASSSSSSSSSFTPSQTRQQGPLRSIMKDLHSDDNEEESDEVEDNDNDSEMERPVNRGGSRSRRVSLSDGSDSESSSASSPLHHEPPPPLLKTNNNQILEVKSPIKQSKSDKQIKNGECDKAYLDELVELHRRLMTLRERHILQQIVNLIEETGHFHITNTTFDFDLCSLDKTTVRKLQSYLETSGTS
Cneo AK release: causes C. neoformans cell lysis | lysis activity, % at 15 µM | AID 651654 | 360,000 compounds, 0.2% hits | adenylate kinase release luminescence, 4 h; normalised: neutral wells 0, clomiphene wells 100;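 active = mean lysis activity across replicates of at least 80%, whatever share of replicates individually reach that level; inactive = mean lysis activity below 80%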
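Material: C. neoformans cells; Schedule: 4 h static compound exposure, 37 °C, read 1 h post-reagent; Measured by: adenylate kinase release luminescence; Read-out: signal increase indicating cell lysis; Controls: Clomiphene as positive lysis control.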
rRNA inh HTS: inhibitors of bacterial rRNA selective over humanized ribosomes; E. coli WT GFP vs humanized-ribosome RFP mutants, fluorescence, 24 h; hits give low values; DMSO median 0, no signal -100; GFP signal change (wild-type ribosome), % (concentration not given with the values); 350,000 compounds, 1.6% hits;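 active = significant combined selectivity score with lowered wild-type GFP, culture density cut under 30%, mutant RFP and density less affected; inactive = any of these conditions unmet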
PfHsp90 set2: inhibits growth of yeast expressing Plasmodium falciparum Hsp90. S. cerevisiae expressing PfHsp90, BacTiter-Glo ATP, 48 h; yeast lacking PDR1 and PDR3 efflux regulators. inhibition, % at 9.4 µM. 310,000 compounds, 0.32% hits. AID 504621;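 active = every replicate shows inhibition above about 80%, whatever the replicate mean, limit read from the data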;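 also: 0% = DMSO neutral controls and 100% = 20 µM radicicol positive controls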
Numbers without * were called inactive; x = no result shown; ! = not confirmed by another sample.

SMILES	DENV2 CPE rescue	S100A4 MyoIIA	AF4-AF9 inh	Cneo AK release	rRNA inh HTS	PfHsp90 set2
COc1ccc(NC(=O)Nc2ccc3c(c2)CC(=O)N([C@H](C)CO)C[C@@H](C)[C@@H](CN(C)C(=O)Nc2ccc4c(c2)OCO4)O3)cc1	1	1	0	-3	3	x
COc1ccc(CN(C)C[C@@H]2Oc3ccc(NC(=O)Nc4ccc(C(F)(F)F)cc4)cc3C(=O)N([C@H](C)CO)C[C@@H]2C)cc1	29*	-7	3	1	-33	x
CCCNC(=O)N1CC(=O)N2[C@@H](CO)[C@H](c3ccc(C#Cc4cccc(F)c4)cc3)[C@@H]2C1	17	-11	-2	x	0	x
CCCN(CC1CC1)C(=O)CSc1ncnc2sccc12	x	48	-8	x	-18*	-39
CCOc1cc(/C=N/NC(=O)c2ccccc2OCc2ccc(F)cc2)ccc1O	3	3	5	8	-21*	-30
CCn1nc(C)c(/C=C/C(=O)Nc2ccc(C)cc2C)c1C	89*	-10	3	x	-18	7
C[C@H]1CN([C@@H](C)CO)C(=O)c2cccc(NS(C)(=O)=O)c2O[C@H]1CN(C)C(=O)Nc1ccc2c(c1)OCO2	12	3	-1	114*	3	x
C[C@@H]1CN([C@@H](C)CO)C(=O)Cc2cc(NC(=O)Nc3ccc(F)cc3)ccc2O[C@H]1CN(C)Cc1ccc2c(c1)OCO2	9	0	2	0	-16	x
O=C(NCCO)N1c2ccccc2Sc2ccccc21	0	-5	-1	2	3	-15
O=C(N1CCN(c2ccccc2)CC1)C12CC3CC(CC(C3)C1)C2	x	-1	x	-1	-6	17
C[C@H](NC(=O)C1CCN(S(=O)(=O)c2ccccc2)CC1)C(=O)NCc1cccnc1	37*	-2	-5	1	8	x
O=[N+]([O-])c1ccc(N/N=C/c2cccc(O)c2)cc1	-2	-3	-1	-3	-53	29
C[C@@H]1CN([C@H](C)CO)C(=O)Cc2cc(NC(=O)Cn3cnnn3)ccc2O[C@H]1CN(C)C(=O)Nc1ccc(C(F)(F)F)cc1	30*	-1	0	-1	-3	x
COc1ccc(/C=C/C(=O)NC(=S)NNC(=O)c2cnccn2)cc1	-17	0	-20	x	-4	97*
CCC(=O)N1CC2(C1)[C@H](c1ccccc1)[C@@H](CO)N2C(=O)c1ccncc1	23*	-3	-1	x	3	x
CCOC(=O)Cc1csc(SCC(=O)Nc2cc(Cl)ccc2Oc2ccccc2)n1	x	x	x	x	x	26
C[C@@H](c1ccccc1)N1C[C@H](COCc2ccccc2)Oc2cc(N3CC[C@@H](N(C)C)C3)ccc2S1(=O)=O	-3	-3	23	x	-10	x
Cc1c(C(=O)OCC(=O)N(C)Cc2ccccc2)oc2ccccc12	-14	-5	8	0	-32	-29
COc1ccc(NC(=O)N(C)C[C@@H]2Oc3ccc(NC(=O)CCCCCC(=O)Nc4ccccc4N)cc3C(=O)N([C@H](C)CO)C[C@@H]2C)cc1	53*	-3	1	x	1	x
O=C(CSCC(=O)N1CCN(c2ccccc2)CC1)Nc1nc(-c2ccc(Cl)s2)cs1	-6	9	7	1	-3	4
CC1Sc2ccc(C(=O)Nc3ccc(S(=O)(=O)N(C)C)cc3)cc2NC1=O (configuration not stated)	-6	-4	-9	x	-7	x
O=C1C=C(Nc2ccccc2)c2ccccc2C1=O	9	-2	3	x	-36	-8
CCCNC(=O)/C(=C/c1cn(S(=O)(=O)N(C)C)c2ccccc12)NC(=O)c1ccc(OC)cc1	-1	-2	0	x	-26*	-9
COC(=O)[C@@H](Cc1c[nH]c2ccccc12)NCc1ccc(B(O)O)cc1	2	0	1	10	-12	2
COc1cccc(-c2ccc([C@@H]3[C@@H](CO)N4CCCCN(C(=O)c5ccc(F)cc5)C[C@H]34)cc2)c1	43*	2	1	2	-57	x
CN1c2ccc(C3=CCCCC3)cc2[C@H]2[C@H](CCN2C(=O)C2CCCCC2)[C@@H]1CO	-6	0	30*	x	-5	x
